“Also recorded” adds a separate entry of the source.
What was measured:
EcoHIV-infected mice [1] = conditions: cited from earlier work
[2] = Intranasal insulin pharmacokinetics in plasma, CSF and cortex; format: in vivo, C57BL/6 mice
EcoHIV-infected mice [3] = assay: Radial arm water maze; format: in vivo, C57BL/6J mice
EcoHIV-infected mice [4] = assay: Contextual fear conditioning; format: in vivo; conditions: 129x1/SvJ mice, 1 month after infection, during intranasal insulin treatment
EcoHIV = EcoHIV burdens in spleen cells and brain by quantitative PCR; format: in vivo, mice
[5] = system: MAP2 and NeuN in CA1 and CA3 regions of the hippocampus; assay: Hippocampal neuronal integrity by MAP2/NeuN immunofluorescence staining; format: in vivo, mice
Outline: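 Brains came from 3 mice per variable after behavioural testing. After perfusion, frozen sections were immunostained for MAP2 (dendrites) and NeuN (neuronal nuclei) and imaged by confocal microscopy. Fluorescence was quantified in hippocampal CA1 and CA3.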

[6] = system: neuronal function and metabolism-related genes in the brain; format: in vivo, mice; conditions: intranasal insulin daily for 9 days
[7] = intranasal 2.4 IU; cited from earlier work
[8] = intranasal 2.4 IU/mouse, uninfected mice, n = 3-8/group, observed value, ELISA
[9] = intranasal 2.4 IU/mouse, converted with 1 μIU/ml = 0.14 pmol/l
[10] = intranasal insulin daily for 9 days, QPCR

In the case of `[N-]=[N+]=CC(=O)CC[C@H](N)C(=O)O` [6-diazo-5-oxo-L-norleucine], the EcoHIV virus replication (EcoHIV-infected mice [1]) is listed as “but not virus replication” and the “murine NCI caused by EcoHIV” value (EcoHIV-infected mice [1]) is listed as “can be prevented”.

For Human insulin, the “cortex insulin level above baseline” value ([2]; for 3 h following intranasal 2.4 IU/mouse) was “more than 10 fold”, the “duration of therapeutic intracerebral insulin concentrations” value ([2]; intranasal 2.4 IU/mouse) was 2 to 3 h and the “time by which insulin cleared to baseline, cortex” value ([2]; intranasal 2.4 IU/mouse) was at most 6 h. For the same compound, the “time by which insulin cleared to baseline, plasma” value ([2]; intranasal 2.4 IU/mouse) was at most 6 h, the “time by which insulin cleared, CSF” value ([2]; intranasal 2.4 IU/mouse) was at most 3 h and the “Cmax, CSF” value [2, 8] was 17 μIU/ml. The “Cmax, plasma” value [2, 8] was 11.7 μIU/ml, the “Tmax, CSF” value [2, 8] was 1 h and the “Cmax, CSF” value [2, 9] was 2.38 pmol/L. For the same compound, the “Cmax, cortex” value [2, 9] was 7.42 pM, the “Cmax, plasma” value [2, 9] was 1.64 pmol/L and the “half-life of insulin in cerebrospinal fluid” value ([2]; intranasal administration to mice) was “about 2 h”. The “RAWM visible platform latency (mobility, vision, motivation)” value (EcoHIV-infected mice [3]; all mouse groups, intranasal insulin daily for 9 days) was “performed equally well”, the “day of RAWM testing at which maximum effect on working memory was reached” value (EcoHIV-infected mice [3]; infected mice, daily retention trial) was at most 5 days and the “NCI in RAWM, 3 months after infection” value (EcoHIV-infected mice [3]; intranasal 2.4 IU/mouse daily for 9 days, started 3 months after EcoHIV infection) was “completely reversed; also recorded: fully reversible”. For the same compound, the “RAWM performance of infected animals after treatment cessation” value (EcoHIV-infected mice [3]; last 3-day average, compared with infected, continually treated animals) was “dramatically worsened”, the “contextual freezing response time of infected mice” value (EcoHIV-infected mice [4]) was “returned the freezing response time of infected mice to that of uninfected animals” and the “peripheral virus burdens after discontinuation of insulin treatment” value (EcoHIV; EcoHIV + insulin/disc group compared with untreated mice) was “significantly increased”. The “HIV DNA brain levels, 3 months after infection” value (EcoHIV; [10]) was “not significantly affected”, the “HIV brain burdens, 1 month after infection” value (EcoHIV; [10]) was “significantly reduced” and the “HIV levels in spleen, 1 month after infection” value (EcoHIV; [10]) was “no effect”. The “NeuN staining of neuronal cell bodies in hippocampus” value ([5]; all conditions tested) was “remained unaltered”, the “MAP2 dendrite staining in CA1 and CA3 regions of hippocampus of infected mice” value ([5]; intranasal insulin daily for 9 days, three mice per variable) was “levels similar to uninfected mice” and the “downmodulation of fourteen genes in brains of EcoHIV-infected mice” value [6] was “fully reversed”. The “energy metabolism in mouse brain” value [7] was “increases energy metabolism in mouse brain” and the plasma glucose levels [7] was “but not plasma glucose levels”.
